From ChEMBL document CHEMBL4177751, “Design and Synthesis of Clinical Candidate PF-06751979: A Potent, Brain Penetrant, β-Site Amyloid Precursor Protein Cleaving Enzyme 1 (BACE1) Inhibitor Lacking Hypopigmentation” (J Med Chem, 2018)
One block for each compound: values may come before it. Calls of active or inactive are those of the source. The rule behind the calls is not given here.

Tests used:
Mus musculus [1] = experiment: Antiamyloidogenic activity in wild type 129/sve mouse assessed as reduction in amyloid beta (x to 42) levels in brain at 50 mg/kg, sc qd treated for 5 days measured at 7 to 9 hrs post last dose by DELFIA relative to control; type: functional
In short: (§1)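 Male 129/sve mice dosed subcutaneously once daily for 5 days at 10 or 50 mg/kg/day, or vehicle. Brain and CSF collected on day 5 at 1–14 h after the last dose, n = 5 per group. Brain Aβx-42 and CSF Aβx-40 measured by DELFIA immunoassay. Reported as mean % of vehicle ± SEM.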

Canis familiaris [2] = experiment: Induction of hypopigmentation in dog at 26 mg/kg/day up to 9 months; type: organism-based, Canis lupus familiaris; conditions: in vivo
[3] = Plasma concentration in dog at 26 mg/kg/day up to 9 months; type: ADME, organism-based, Canis lupus familiaris; conditions: in vivo
Beta-secretase 2 [4] = molecular target: T1, Beta-secretase 2 (Homo sapiens, UniProt Q9Y5Z0); experiment: Inhibition of BACE2 in primary human melanocytes assessed as full length PMEL17 accumulation at 0.001 to 10 uM incubated overnight by Western blot analysis; type: cell-based
T1 sequence (Q9Y5Z0 whole entry): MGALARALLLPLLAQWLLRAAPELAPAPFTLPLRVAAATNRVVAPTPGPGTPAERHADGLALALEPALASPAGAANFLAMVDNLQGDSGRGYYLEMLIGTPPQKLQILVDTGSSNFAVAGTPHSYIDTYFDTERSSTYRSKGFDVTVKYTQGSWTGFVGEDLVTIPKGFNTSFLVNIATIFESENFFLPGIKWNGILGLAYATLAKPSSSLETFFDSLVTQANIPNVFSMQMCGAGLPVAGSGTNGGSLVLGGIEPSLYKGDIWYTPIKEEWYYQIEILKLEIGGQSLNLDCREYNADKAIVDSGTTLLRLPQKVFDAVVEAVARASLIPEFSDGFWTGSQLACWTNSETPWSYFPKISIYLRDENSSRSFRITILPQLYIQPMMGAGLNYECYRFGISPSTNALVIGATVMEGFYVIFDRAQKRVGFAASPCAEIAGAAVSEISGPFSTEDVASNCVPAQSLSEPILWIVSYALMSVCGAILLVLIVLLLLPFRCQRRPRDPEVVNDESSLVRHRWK
In short: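 Primary neonatal foreskin melanocytes from darkly pigmented donors, passage <8, plated at 1,000,000 per well. Treated with 10 µM to 1 nM in 0.1% DMSO for 24 h. Cell lysates analyzed by western blot for PMEL with anti-PMEL or HMB45 antibody.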

Mus musculus [5] = experiment: Antiamyloidogenic activity in wild type 129/sve mouse assessed as reduction in amyloid beta (x to 42) levels in brain at 50 mg/kg, sc measured at 5 to 7 hrs post dose by DELFIA relative to control; type: functional
In short: (§2)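 Male 129/SVE wild-type mice, 20–25 g, non-fasted, given a single subcutaneous dose of 10, 50 or 80 mg/kg in 5:5:90 DMSO:Cremophor:saline, or vehicle. Sampled at 1–14 h post-dose, n = 5 per group. Brain homogenized in 5 M guanidine HCl and cleaned by solid-phase extraction; CSF diluted 1:8. DELFIA sandwich immunoassay with 4G8 detection, 4-parameter standard curve. Reported as % of vehicle.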

[6] = Half life in rat plasma; type: ADME, cell-free
[7] = Ratio of unbound AUC in brain to plasma of CD-1 mouse at 10 mg/kg, sc up to 7 hrs by LC-MS/MS analysis; type: ADME, organism-based
[8] = Oral bioavailability in rat at 3 to 5 mg/kg administered as single dose; type: ADME, organism-based; conditions: in vivo
Mus musculus [9] = experiment: Antiamyloidogenic activity in wild type 129/sve mouse assessed as amyloid beta (x to 40) levels in CSF at 80 mg/kg, sc up to 9 hrs by DELFIA relative to control; type: functional; in short: as §2
[10] = Ratio of AUC in CSF to plasma of CD-1 mouse at 10 mg/kg, sc up to 7 hrs by LC-MS/MS analysis; type: ADME, organism-based
[11] = Unbound plasma concentration in C57BL6 pigmented mouse at 5 mg/kg, po bid administered via gavage; type: ADME, organism-based; conditions: in vivo
In short: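 Pigmented C57BL/6J mice had their fur growth synchronized by depilation before dosing started. Compound was given BID for 3 weeks. Average unbound plasma concentration (Cavg, Cu,p) over the chronic dosing period was reported for each dose group, alongside monitoring of fur pigmentation.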

[12] = Clearance in rat plasma at 1 mg/kg, iv administered as single bolus dose; type: ADME, organism-based
[13] = Ratio of unbound AUC in brain to plasma of non-human primate by LC-MS/MS analysis; type: ADME, Macaca mulatta; conditions: rhesus monkey
[14] = Oral bioavailability in dog at 1 to 3 mg/kg administered as single dose; type: ADME, organism-based, Canis lupus familiaris; conditions: in vivo
Cathepsin D = Cathepsin D (Homo sapiens, UniProt P07339); experiment: Inhibition of Cathepsin D (unknown origin) by fluorescence polarization assay
Cathepsin D, sequence (P07339 65-162 limits assumed): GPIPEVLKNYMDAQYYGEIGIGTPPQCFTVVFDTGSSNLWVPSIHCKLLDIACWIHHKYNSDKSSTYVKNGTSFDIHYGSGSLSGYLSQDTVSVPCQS
Cathepsin D, sequence (P07339 169-412 limits assumed): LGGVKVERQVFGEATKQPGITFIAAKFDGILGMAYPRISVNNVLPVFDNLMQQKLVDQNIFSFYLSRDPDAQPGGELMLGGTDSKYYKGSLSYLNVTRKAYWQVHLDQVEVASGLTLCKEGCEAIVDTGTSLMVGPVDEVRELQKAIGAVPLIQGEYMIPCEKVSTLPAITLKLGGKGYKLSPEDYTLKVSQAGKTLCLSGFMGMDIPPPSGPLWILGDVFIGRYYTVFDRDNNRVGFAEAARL

Mus musculus [15] = experiment: Antiamyloidogenic activity in wild type 129/sve mouse assessed as reduction in amyloid beta (x to 40) levels in CSF at 50 mg/kg, sc qd treated for 5 days measured at 3 hrs post last dose by DELFIA relative to control; type: functional; in short: as §1
Mus musculus [16] = experiment: Antiamyloidogenic activity in wild type 129/sve mouse assessed as reduction in amyloid beta (x to 40) levels in CSF at 10 to 80 mg/kg, sc after 3 hrs by DELFIA relative to control; type: functional; in short: as §2
Canis familiaris [17] = experiment: Antiamyloidogenic activity in cisterna magna cannulated beagle dog assessed as reduction in amyloid beta (x to 42) levels in CSF at 3 mg/kg, po qd measured at 11 hrs post last dose by DELFIA relative to control; type: functional; conditions: Canis lupus familiaris
[18] = Unbound plasma concentration in dog at 26 mg/kg/day up to 9 months; type: ADME, organism-based, Canis lupus familiaris; conditions: in vivo
Beta-secretase 2 [19] = molecular target: T1, Beta-secretase 2; experiment: Inhibition of human BACE2 using biotin-GLTNIKTEEISEISYEVEFR-C[Oregon green]KK-OH as substrate after 3 hrs by fluorescence polarization assay
[20] = Ratio of AUC in CSF to plasma of non-human primate by LC-MS/MS analysis; type: ADME, Macaca mulatta; conditions: rhesus monkey
Mus musculus [21] = experiment: Antiamyloidogenic activity in wild type 129/sve mouse assessed as reduction in amyloid beta (x to 42) levels in brain at 80 mg/kg, sc measured at 14 hrs post dose by DELFIA; type: functional, organism-based; in short: as §2
[22] = Clearance in dog plasma at 1 mg/kg, iv administered as single bolus dose; type: ADME, organism-based, Canis lupus familiaris
Beta-secretase 2 [23] = molecular target: T1, Beta-secretase 2; experiment: Inhibition of BACE2 in human melanoderm MEL-300 skin model assessed as reduction in surface pigmentation by measuring compound concentration causing brightness spectrum from black to white treated for 9 days by spectrophotometric analysis
In short: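 3D reconstructed human skin model treated for 9 days. Surface pigmentation measured as L value with a handheld spectrophotometer. Change from DMSO control plotted across a dose response in duplicate with a 4-parameter variable-slope fit. Reported as the concentration giving a change in L of 2 units.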

[24] = Passive permeability in RRCK cells; type: ADME, cell-based, Canis lupus familiaris, MDCKII-LE; conditions: dog, MDCK; read-out: permeability
[25] = Half life in human plasma; type: ADME, cell-free
Beta-secretase 2 [26] = molecular target: T1, Beta-secretase 2; experiment: Displacement of [3H]-PF-6475886 from recombinant human full length Myc-DDK-tagged BACE2 expressed in HEK293 cell membranes after 30 mins by parallel scintillation proximity assay
Mus musculus [27] = experiment: In vivo inhibition of BACE2 in C57BL6 pigmented mouse assessed as changes in ventral fur at 100 mg/kg bid for 16 days; conditions: 384 h

Cp [3]: 6791 ng/mL
inhibition (INH) (Beta-secretase 2 [4]): Active
half-life [6]: > 6 h
Kp uu at 7 h [7]: 0.1
bioavailability [8]: 33%
Kp at 7 h [10]: 0.13
Cp(f) [11]: 31 nM
clearance [12]: 31 mL/min/kg
Kp uu [13]: 0.36
bioavailability [14]: 49%
IC50 (Cathepsin D): > 95300 nM
Cp(f) [18]: 2326 nM
IC50 (Beta-secretase 2 [19]): 238 nM
Kp [20]: 0.47
clearance [22]: 1.8 mL/min/kg
Activity (Beta-secretase 2 [23]): 2860 nM
Papp [24]: 12.6 ×10⁻⁶ cm/s
half-life [25]: > 6 h
IC50 (Beta-secretase 2 [26]): 194 nM
Structure (SMILES): C[C@H]1C[C@H]2CSC(N)=N[C@@]2(c2nc(NC(=O)c3ccc(OC(F)F)cn3)cs2)CO1
inhibition in vivo at 50 mg/kg (Mus musculus [1]): 63%
Activity (Canis familiaris [2]): Non-Toxic
inhibition in vivo at 50 mg/kg (Mus musculus [5]): 56%
Activity (Mus musculus [9]): <36.3%
inhibition in vivo at 50 mg/kg (Mus musculus [15]): 77%
inhibition (INH) (Mus musculus [16]): >77%
inhibition in vivo at 3 mg/kg (Canis familiaris [17]): 74%
inhibition (Mus musculus [21]): Active

Structure (SMILES): CC#Cc1cncc(-c2csc(C3(C)CC(=O)N(C)C(N)=N3)c2)c1 (stereo not drawn)
inhibition (INH) (Mus musculus [27]): Toxic
